Measured values reported in ChEMBL document CHEMBL4043075, “Development of Fluorinated Analogues of Perhexiline with Improved Pharmacokinetic Properties and Retained Efficacy” (J Med Chem, 2017).
The source made the active and inactive calls. No cut-off for these calls is given here.

Assays:
[1] = Plasma concentration in BALB/c mouse at 10 mg/kg, po administered via gavage every 24 hrs for 7 days measured 8 hrs post last dose by LC-MS/MS analysis; assay type: ADME, organism-based
Procedure, shortened: (§1)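 Male BALB/c mice, daily oral gavage at 10 mg/kg. Plasma and myocardium sampled 1, 4, 8 and 24 h after dosing, n = 3 per timepoint. […] Myocardium:plasma ratios taken from drug concentration or from AUC. Student's t-test used.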

[2] = test system: Heart; assay: Cardioprotective activity against Langendorff perfused C57BL/6 mouse heart assessed as lusitropic effect at 10 uM measured for 40 mins reperfusion period in presence of high fat; assay type: functional, tissue-based
Procedure, shortened: (§2)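 Isolated C57BL/6 hearts (25-30 g) retrogradely perfused at constant 80 mmHg, 37 °C, 95% O2/5% CO2, with modified Krebs containing 1.2 mM sodium palmitate conjugated to 3% BSA. After 10 min stabilisation, 30 min perfusion with control buffer or compound at 2 or 10 µM. LVdP/dt max and min derived from LV pressure over 40 min; mean ± SEM, n = 12-19, 1-way ANOVA with Bonferroni.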

[3] = Drug uptake in BALB/c mouse myocardium at 10 mg/kg, po administered via gavage every 24 hrs for 7 days measured 4 hrs post last dose by LC-MS/MS analysis; assay type: ADME, organism-based; conditions: read-out: Drug uptake; procedure, shortened: as §1
[4] = Stability of the compound in pH 7.4 PBS buffer at 37 degC after 1 hr; assay type: physicochemical; conditions: pH 7.4, 1 h
Procedure, shortened: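 Compound incubated 1 h in pH 7.4 PBS at 37 °C, then checked for decomposition.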

[5] = Ratio of drug level in myocardium to plasma in Sprague-Dawley rat at 10 mg/kg, po administered via gavage every 24 hrs measured at 8 hrs post dose by LC-MS/MS analysis; assay type: ADME, organism-based; conditions: myocardium and plasma
Procedure, shortened: (§3)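 Male Sprague-Dawley rats, daily oral dosing at 10 mg/kg. Plasma sampled at 1, 2, 4, 8 and 24 h after dosing, n = 3 per timepoint. Myocardium measured at 1 and 8 h. Myocardium:plasma ratio taken from drug concentration.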

[6] = Drug uptake in Sprague-Dawley rat myocardium at 10 mg/kg, po administered via gavage every 24 hrs measured at 1 hr post last dose by LC-MS/MS analysis; assay type: ADME, organism-based; conditions: read-out: Drug uptake; procedure, shortened: as §3
[7] = Plasma concentration in Sprague-Dawley rat at 10 mg/kg, po administered via gavage every 24 hrs measured at 1 hr post dose by LC-MS/MS analysis; assay type: ADME, organism-based; procedure, shortened: as §3
[8] = AUC (0 to 24 hrs) in BALB/c mouse plasma at 10 mg/kg, po administered via gavage every 24 hrs for 7 days measured post last dose by LC-MS/MS analysis; assay type: ADME, organism-based; set-up: dose 10 mg/kg, time < 24 hr, route oral; procedure, shortened: as §1
[9] = Plasma concentration in Sprague-Dawley rat at 10 mg/kg, po administered via gavage every 24 hrs measured at 8 hrs post last dose by LC-MS/MS analysis; assay type: ADME, organism-based; procedure, shortened: as §3
[10] = Plasma concentration in Sprague-Dawley rat at 10 mg/kg, po administered via gavage every 24 hrs measured at 4 hrs post last dose by LC-MS/MS analysis; assay type: ADME, organism-based; procedure, shortened: as §3
[11] = Ratio of drug level in myocardium to plasma in BALB/c mouse at 10 mg/kg, po administered via gavage every 24 hrs for 7 days measured 8 hrs post last dose by LC-MS/MS analysis; assay type: ADME, organism-based; conditions: myocardium and plasma; procedure, shortened: as §1
[12] = Half life in human liver microsomes at 3 uM up to 45 mins in presence of NADPH by LC-MS/MS analysis; assay type: ADME, microsome
[13] = Plasma concentration in Sprague-Dawley rat at 10 mg/kg, po administered via gavage every 24 hrs measured at 2 hrs post last dose by LC-MS/MS analysis; assay type: ADME, organism-based; procedure, shortened: as §3
[14] = Plasma concentration in BALB/c mouse at 10 mg/kg, po administered via gavage every 24 hrs for 7 days measured 4 hrs post last dose by LC-MS/MS analysis; assay type: ADME, organism-based; procedure, shortened: as §1
[15] = test system: Heart; assay: Cardioprotective activity in Langendorff perfused C57BL/6 mouse heart assessed as increase in cardiac contractility at 10 uM perfused for 30 mins in presence of high fat relative to control; assay type: functional; procedure, shortened: as §2
[16] = biological target: T1, Carnitine O-palmitoyltransferase 1, muscle isoform (Rattus norvegicus, UniProt Q63704); assay: Inhibition of Wistar rat heart mitochondrial CPT-1 assessed as reduction in conversion of palmitoyl CoA and L-carnitine into palmitoylcarnitine preincubated for 3 mins followed by L-carnitine and palmitoyl CoA addition measured for 3.5 mins by spectrophotometric analysis
T1 sequence (Q63704 whole entry): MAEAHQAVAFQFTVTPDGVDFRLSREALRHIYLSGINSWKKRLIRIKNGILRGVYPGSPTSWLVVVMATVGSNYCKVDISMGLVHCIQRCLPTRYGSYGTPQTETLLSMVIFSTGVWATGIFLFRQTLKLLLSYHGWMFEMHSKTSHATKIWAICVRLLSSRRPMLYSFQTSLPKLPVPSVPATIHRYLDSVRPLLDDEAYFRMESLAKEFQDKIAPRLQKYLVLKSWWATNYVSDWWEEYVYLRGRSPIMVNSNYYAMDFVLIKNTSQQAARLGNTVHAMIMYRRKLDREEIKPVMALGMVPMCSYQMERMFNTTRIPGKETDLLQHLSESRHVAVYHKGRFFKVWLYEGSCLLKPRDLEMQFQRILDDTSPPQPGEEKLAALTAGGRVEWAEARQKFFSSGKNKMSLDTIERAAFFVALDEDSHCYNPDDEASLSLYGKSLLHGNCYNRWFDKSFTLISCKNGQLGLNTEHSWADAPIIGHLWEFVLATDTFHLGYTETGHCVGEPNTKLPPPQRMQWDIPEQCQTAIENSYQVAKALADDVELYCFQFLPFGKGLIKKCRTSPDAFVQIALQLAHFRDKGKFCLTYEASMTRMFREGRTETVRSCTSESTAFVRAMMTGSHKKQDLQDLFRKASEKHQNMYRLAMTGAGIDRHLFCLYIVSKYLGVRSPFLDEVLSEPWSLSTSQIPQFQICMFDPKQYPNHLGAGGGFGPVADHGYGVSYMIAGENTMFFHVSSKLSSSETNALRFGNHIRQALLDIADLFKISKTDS

[17] = Ratio of drug level in myocardium to plasma in BALB/c mouse at 10 mg/kg, po administered via gavage every 24 hrs for 7 days measured 4 hrs post last dose by LC-MS/MS analysis; assay type: ADME, organism-based; conditions: myocardium and plasma; procedure, shortened: as §1
[18] = test system: Heart; assay: Cardioprotective activity in Langendorff perfused C57BL/6 mouse heart assessed as increase in cardiac relaxation at 10 uM perfused for 30 mins in presence of high fat relative to control; assay type: functional; procedure, shortened: as §2
[19] = Ratio of AUC (0 to 24 hrs) in myocardium to plasma in BALB/c mouse at 10 mg/kg, po administered via gavage every 24 hrs for 7 days measured post last dose by LC-MS/MS analysis; assay type: ADME, organism-based; conditions: myocardium and plasma, read-out: Ratio AUC; procedure, shortened: as §1
[20] = Half life in Sprague-Dawley rat liver microsomes at 3 uM up to 45 mins in presence of NADPH by LC-MS/MS analysis; assay type: ADME, microsome
[21] = Drug uptake in Sprague-Dawley rat myocardium at 10 mg/kg, po administered via gavage every 24 hrs measured at 8 hrs post last dose by LC-MS/MS analysis; assay type: ADME, organism-based; conditions: read-out: Drug uptake; procedure, shortened: as §3
[22] = Drug uptake in BALB/c mouse myocardium at 10 mg/kg, po administered via gavage every 24 hrs for 7 days measured 8 hrs post last dose by LC-MS/MS analysis; assay type: ADME, organism-based; conditions: read-out: Drug uptake; procedure, shortened: as §1
[23] = Ratio of drug level in myocardium to plasma in Sprague-Dawley rat at 10 mg/kg, po administered via gavage every 24 hrs measured at 1 hr post dose by LC-MS/MS analysis; assay type: ADME, organism-based; conditions: myocardium and plasma; procedure, shortened: as §3
[24] = Plasma concentration in BALB/c mouse at 10 mg/kg, po administered via gavage every 24 hrs for 7 days measured at 1 hr post last dose by LC-MS/MS analysis; assay type: ADME, organism-based; procedure, shortened: as §1
[25] = Drug uptake in BALB/c mouse myocardium at 10 mg/kg, po administered via gavage every 24 hrs for 7 days measured 1 hr post last dose by LC-MS/MS analysis; assay type: ADME, organism-based; conditions: read-out: Drug uptake; procedure, shortened: as §1
[26] = biological target: CYP2D6 (Homo sapiens, UniProt P10635); assay: Drug metabolism assessed as human CYP2D6-mediated compound degradation by measuring half life at 5 uM up to 45 mins in presence of NADPH by LC-MS/MS analysis; assay type: ADME
CYP2D6, sequence (P10635 whole entry): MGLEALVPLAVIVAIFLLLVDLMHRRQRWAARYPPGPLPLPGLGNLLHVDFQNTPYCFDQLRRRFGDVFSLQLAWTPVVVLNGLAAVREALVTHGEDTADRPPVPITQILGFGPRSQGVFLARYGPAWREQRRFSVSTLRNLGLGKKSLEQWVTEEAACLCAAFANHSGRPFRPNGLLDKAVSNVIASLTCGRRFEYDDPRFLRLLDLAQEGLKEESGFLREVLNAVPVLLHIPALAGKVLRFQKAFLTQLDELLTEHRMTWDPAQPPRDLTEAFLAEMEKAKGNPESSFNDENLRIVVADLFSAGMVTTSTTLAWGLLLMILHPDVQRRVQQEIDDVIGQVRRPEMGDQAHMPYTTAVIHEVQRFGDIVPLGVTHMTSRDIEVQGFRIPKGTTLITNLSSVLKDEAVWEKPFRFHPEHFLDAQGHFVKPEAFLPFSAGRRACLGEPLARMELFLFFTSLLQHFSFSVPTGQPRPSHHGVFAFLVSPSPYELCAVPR

[27] = Ratio of drug level in myocardium to plasma in BALB/c mouse at 10 mg/kg, po administered via gavage every 24 hrs for 7 days measured 1 hr post last dose by LC-MS/MS analysis; assay type: ADME, organism-based; conditions: myocardium and plasma; procedure, shortened: as §1
[28] = AUC (0 to 24 hrs) in BALB/c mouse myocardium at 10 mg/kg, po administered via gavage every 24 hrs for 7 days measured post last dose by LC-MS/MS analysis; assay type: ADME, organism-based; set-up: time < 24 hr, dose 10 mg/kg, route oral; procedure, shortened: as §1
[29] = test system: Heart; assay: Cardioprotective activity in Langendorff perfused C57BL/6 mouse heart perfused for 30 mins in presence of high fat; assay type: functional, tissue-based

Compound: FC1(F)CCC(C(CC2CCCCN2)C2CCCCC2)CC1 (centres undefined)
- concentration at 8 h [1]: 192 ng/mL
- Activity [2]: Active
- concentration at 4 h [3]: 1880 ng/mL
- Stability [4]: Stable
- Kp at 8 h [5]: 7.2
- concentration at 1 h [6]: 5910 ng/mL
- concentration at 1 h [7]: 386 ng/mL
- AUC at 24 h [8]: 3760 ng·h/mL
- concentration at 8 h [9]: 179 ng/mL
- concentration at 4 h [10]: 297 ng/mL
- Kp at 8 h [11]: 9.5
- half-life at 3 µM [12]: > 500 min
- concentration at 2 h [13]: 375 ng/mL
- concentration at 4 h [14]: 172 ng/mL
- fold change (FC) [15]: 1.8
- IC50 [16]: 45 µM
- Kp at 4 h [17]: 10.9
- fold change (FC) [18]: 2.7
- Kp [19]: 8.6
- half-life at 3 µM [20]: 72 min
- concentration at 8 h [21]: 1290 ng/mL
- concentration at 8 h [22]: 1830 ng/mL
- Kp at 1 h [23]: 15.3
- concentration at 1 h [24]: 346 ng/mL
- concentration at 1 h [25]: 3730 ng/mL
- half-life at 5 µM [26]: 104 min
- Kp at 1 h [27]: 10.7
- AUC at 24 h [28]: 32400 ng·h/mL
- Activity [29]: Dose-dependent effect
